The results in this text go back to ChEMBL document CHEMBL1926521, “Arylcyanoacrylamides as inhibitors of the Dengue and West Nile virus proteases” (Bioorg Med Chem, 2011).

Activity calls are given as the source filed them. The calls are words filed in the database; no cut-off is given here.

One test deals with West Nile virus. The experiment in a line: Inhibition of West Nile virus NS2B-NS3 protease expressed in Escherichia coli BL21 lambda (DE3) using Abz-GLKRGG-3-(NO2)Y as substrate at 50 uM preincubated for 15 mins before substrate addition measured up to 15 mins by spectrofluorimetry. An outline of the steps: (§1)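 Single-concentration screen against His-tagged NS2B-NS3 protease (Ni²⁺-affinity purified from E. coli). Enzyme was 100 nM for Dengue or 150 nM for West Nile. Inhibitor at 50 µM was preincubated 15 min with enzyme, then internally quenched FRET substrate (final 50 µM) was added. Read at ex 320/em 405 nm for 15 min. Rate taken as RFU/s; % inhibition is the mean of triplicates.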

Another test has as its target Prothrombin (Homo sapiens, UniProt P00734). The experiment in a line: Inhibition of human thrombin using Boc-VPR-AMC as substrate at 25 uM preincubated for 15 mins before substrate addition measured up to 10 mins by spectrofluorimetry.
The test system of the next test is Dengue virus. The experiment in a line: Inhibition of Dengue virus NS2B-NS3 protease expressed in Escherichia coli BL21 lambda (DE3) using Abz-NleKRRS-3-(NO2)Y as substrate at 50 uM preincubated for 15 mins before substrate addition measured up to 15 mins by spectrofluorimetry. An outline of the steps: as §1

Usually inhibition stands for the share of the control response that was lost under treatment. Consider `CC(C)c1ccc(/C=C(\C#N)C(N)=O)cc1`, for which the figures for the inhibition with West Nile virus, on Prothrombin and in the test with Dengue virus were 24.6%, 19.4% and 23%, respectively.
As to `N#C/C(=C\c1sccc1Br)C(N)=O`, the values for the inhibition in the test with West Nile virus, on Prothrombin and in the test on Dengue virus were 19.3%, 10.1% and 18.4%, respectively.
Take `N#CC(Cc1c[nH]c2ccccc12)C(N)=O` (stereo not given): the inhibition entry in the test on West Nile virus, on Prothrombin and in the test with Dengue virus was “inactive” throughout.
Regarding `N#C/C(=C\c1ccc(F)cc1)C(N)=O`, the values for the inhibition with West Nile virus, against Prothrombin and with Dengue virus were 16%, 7.9% and 22.5%, respectively.
Consider `N#C/C(=C\c1cccc(C(=O)NC2CC2)c1)C(=O)NC1CC1`, for which the inhibition came out at 19.1% with West Nile virus, 8% against Prothrombin and 10.8% in the test on Dengue virus.
Consider `N#C/C(=C\c1ccc(O)cc1)C(=O)N1CCOCC1`, for which the inhibition in the test on West Nile virus turned out to be 49.9%; against Prothrombin, 18%; in the test on Dengue virus, 32.2%.
For `N#C/C(=C\c1ccc(C(=O)N2CCOCC2)cc1)C(=O)NC1CC1`, in that order: 23%, 9% and 22.9%.
On to `CC(=O)Oc1ccc(/C=C(\C#N)C(N)=O)cc1`, for which the inhibition in the test with West Nile virus is 28.8%; at Prothrombin, 24.4%; with Dengue virus, 43.1%.
In the case of `COc1cccc(/C=C(\C#N)C(N)=O)c1`, the results for the inhibition in the test with West Nile virus, on Prothrombin and with Dengue virus were 12.3%, 9.6% and 16.3%, respectively.
Take `C/C(=C(\C#N)C(N)=O)c1ccccc1`: the inhibition in the test with West Nile virus was 18.4%; on Prothrombin, 9.7%; in the test with Dengue virus it was 9%.
Consider `N#C/C(=C\c1ccccc1)C(N)=O`, for which the results for the inhibition with West Nile virus, on Prothrombin and with Dengue virus were 9.3%, 12.5% and 15%, respectively.
With `N#C/C(=C\c1ccc(Br)s1)C(N)=O`, the values for the inhibition with West Nile virus, on Prothrombin and in the test on Dengue virus were 19.2%, 26.3% and 20.2%, respectively.
For `COc1ccc(/C=C(\C#N)C(N)=O)cc1OC`, in that order: 22%, 20% and 19.2%.
With `N#C/C(=C\c1ccc(O)c(O)c1)C(N)=O`, the figures for the inhibition in the test on West Nile virus, on Prothrombin and in the test with Dengue virus were 28.8%, 18.4% and 34.9%, respectively.
Regarding `CN(C)c1ccc(C=C(C#N)C#N)cc1`, the values for the inhibition in the test on West Nile virus, against Prothrombin and with Dengue virus were 8.8%, 16.3% and 8.7%, respectively.
For `N#C/C(=C\c1cccc(O)c1)C(N)=O`, in that order: 18.1%, 9.8% and 15.7%.
On to `CC(=C\c1ccccc1)/C=C(\C#N)C(=O)NCC1CCCO1` (stereo not given), for which the inhibition came out at 30.1% with West Nile virus, 28.7% on Prothrombin and 36.8% with Dengue virus.
Regarding `N#C/C(=C\c1ccc(N2CCCC2)cc1)C(N)=O`, the figures for the inhibition in the test with West Nile virus, against Prothrombin and in the test on Dengue virus were 24.6%, 17.7% and 24.3%, respectively.
As to `C/C(=C\c1ccccc1)CC(C#N)C(N)=O` (stereo not given), the inhibition entry in the test with West Nile virus, at Prothrombin and in the test on Dengue virus was “inactive” in each case.
On to `C/C(=C(/C#N)C(N)=O)c1ccccc1`, for which the inhibition is 13.7% in the test with West Nile virus and 7.3% on Prothrombin. For the same compound, in the test on Dengue virus, the inhibition result is “inactive”.
Turning to `COC(=O)[C@H](CO)NC(=O)/C(C#N)=C/c1ccc(OC)cc1`, the inhibition with West Nile virus is 21.1%; on Prothrombin, 21.4%; with Dengue virus, 20.3%.
As to `CC(C)c1ccc(/C=C(\C#N)C(=O)NC2CC2)cc1`, the figures for the inhibition in the test on West Nile virus, against Prothrombin and in the test with Dengue virus were 22.2%, 17.9% and 18.2%, respectively.
For `N#C/C(=C\c1ccc(C(=O)N2CCCCC2)cc1)C(N)=O`, in that order: 24%, “inactive” and 22.3%.
Turning to `N#C/C(=C\c1ccc(Cl)cc1Cl)C(N)=O`, the inhibition was 10.7% in the test with West Nile virus, 8.5% against Prothrombin and 14.7% in the test on Dengue virus.
For `N#C/C(=C\c1ccc(N2CCOCC2)s1)C(N)=O`, in that order: 29.1%, 38.6% and 23.2%.
For `COc1ccc(/C=C(\C#N)C(N)=O)cc1`, in that order: 23.4%, 16.7% and 19.7%.
Take `N#C/C(=C\c1ccc(N2CCNCC2)cc1)C(N)=O`: the results for the inhibition with West Nile virus, against Prothrombin and in the test with Dengue virus were 45%, 26.1% and 28.6%, respectively.
For `N#C/C(=C\c1ccc(O)cc1)C(=O)NCc1ccccn1`, in that order: 41.8%, 18.9% and 46.6%.
With `CCC/C(=C(\C#N)C(N)=O)c1ccccc1`, the inhibition turned out to be 16% with West Nile virus, 6.9% at Prothrombin and 7.6% in the test with Dengue virus.
For `CN1CCN(c2ccc(/C=C(\C#N)C(N)=O)cc2)CC1`, in that order: 40.9%, 22% and 32.3%.
For `N#C/C(=C\c1ccc([N+](=O)[O-])cc1)C(N)=O`, in that order: 10.5%, “inactive” and “inactive”.
Regarding `CN1CCN(c2ccc(/C=C(\C#N)C(=O)NC3CC3)cc2)CC1`, the inhibition with West Nile virus amounted to 47.8%; against Prothrombin, 21.8%; in the test on Dengue virus, 37.4%.
For `CC(=C\c1ccccc1)/C=C(\C#N)C(N)=O`, in that order: 34.6%, 20.5% and 30.2%.
With `CC(C)c1ccc(/C=C(\C#N)C(=O)NCc2ccccn2)cc1`, the inhibition in the test on West Nile virus stood at 39.5%; against Prothrombin, 11.6%; in the test with Dengue virus, 24.9%.
For `CC(C)/C(=C(/C#N)C(N)=O)c1ccccc1`, in that order: “inactive”, 16.7% and “inactive”.
Regarding `N#C/C(=C\c1cccs1)C(N)=O`, the inhibition in the test with West Nile virus was found to be 23.9%; against Prothrombin it was 15.7%; in the test on Dengue virus, 28.4%.
For `N#C/C(C(N)=O)=C1\CCc2ccccc21`, in that order: 24.1%, 10.3% and 23.2%.
For `N#C/C(=C\c1cc(O)c(O)c([N+](=O)[O-])c1)C(N)=O`, in that order: 28.2%, 22.5% and 24.3%.
`COc1cc(/C=C(\C#N)C(N)=O)ccc1OCc1ccccc1`: the inhibition result in the test on West Nile virus and with Dengue virus was “inactive” throughout. The inhibition against Prothrombin was 16%.
Regarding `C/C(=C(\C#N)C(N)=O)c1ccc(O)cc1`, the results for the inhibition with West Nile virus and in the test on Dengue virus were 22.7% and 13.2%, respectively. The inhibition entry at Prothrombin was “inactive”.
Take `CN(C)c1ccc(/C=C(\C#N)C(=O)NC2CC2)cc1`: the inhibition with West Nile virus is 33.2%; at Prothrombin, 23.7%; in the test with Dengue virus, 22.6%.
For `N#C/C(=C\c1c[nH]c2ccccc12)C(N)=O`, the inhibition with West Nile virus was found to be 33.4%; at Prothrombin it was 16.4%; with Dengue virus, 23.7%.
Take `N#C/C(=C\c1ccc(Br)o1)C(=O)NC1CC1`: the inhibition in the test on West Nile virus amounted to 23.9%; at Prothrombin, 26.9%; with Dengue virus it was 15.6%.
For `CN1CCN(C(=O)/C(C#N)=C/c2ccc(O)cc2)CC1`, in that order: 35.1%, 20.8% and 35.4%.
For `N#C/C(=C\c1ccccc1N1CCOCC1)C(N)=O`, in that order: 7.7%, 7.4% and 10.4%.
For `CN(C)c1ccc(/C=C(\C#N)C(=O)N2CCOCC2)cc1`, in that order: 38.1%, 25.1% and 43.3%.
In the case of `N#C/C(=C\c1ccc(Cl)s1)C(N)=O`, the inhibition in the test with West Nile virus is 23.8%; against Prothrombin it was 27.9%; in the test on Dengue virus it was 22%.
For `C/C(=C(/C#N)C(N)=O)c1ccc(O)cc1`, in that order: 21.9%, “inactive” and 16.8%.
In the case of `N#C/C(=C\c1cccnc1)C(N)=O`, the inhibition result in the test with West Nile virus, at Prothrombin and in the test with Dengue virus was “inactive” each time.
As to `CC(C)/C(=C(\C#N)C(N)=O)c1ccccc1`, the values for the inhibition in the test on West Nile virus and at Prothrombin were 13.8% and 10.1%, respectively. Moreover, in the test on Dengue virus, the inhibition result is “inactive”.
On to `N#C/C(=C\c1ccc(O)cc1)C(=O)NC1CC1`, for which the inhibition in the test on West Nile virus is 57.3%; at Prothrombin it was 18.8%; in the test with Dengue virus, 44.7%.
Regarding `CCN(CC)C(=O)/C(C#N)=C/c1cc(O)c(O)c([N+](=O)[O-])c1`, the inhibition with West Nile virus was determined as 32.4%; against Prothrombin, 21.9%; in the test with Dengue virus it was 21%.
As to `COc1ccc(/C=C(\C#N)C(=O)N[C@@H](CO)C(=O)NC2CC2)cc1`, the inhibition with West Nile virus worked out at 31.7%; on Prothrombin, 23.3%; with Dengue virus, 23%.
For `CN(C)c1ccc(/C=C(\C#N)C(N)=S)cc1`, the inhibition entry in the test with West Nile virus and with Dengue virus was “inactive” throughout. The same compound had an inhibition on Prothrombin of 13.7%.
`N#C/C(=C\c1ccc(Br)s1)C(=O)NC1CC1`: the inhibition in the test with West Nile virus stood at 10.5%; at Prothrombin, 17.9%. Further, the inhibition entry with Dengue virus is “inactive”.
